The source of these data is ChEMBL document CHEMBL4396871, “Leveraging a Low-Affinity Diazaspiro Orthosteric Fragment to Reduce Dopamine D3 Receptor (D3R) Ligand Promiscuity across Highly Conserved Aminergic G-Protein-Coupled Receptors (GPCRs)” (J Med Chem, 2019).

Structures are written as SMILES.

What is called inhibition is how much of the control response was suppressed. Usually Ki stands for a measure of affinity in units of concentration, obtained from inhibition or displacement. By EC50 is commonly meant the concentration that produces a half-maximal response.

Experiment [1] addresses Sodium-dependent serotonin transporter (Homo sapiens, UniProt P31645). As to the kind of experiment: Displacement of [3H]-citalopram from recombinant human SERT stably expressed in HEK cells at 10 uM measured after 90 mins by microbeta scintillation counting method relative to control. The experiment is classed as cell-based. Put shortly:
(§1)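 Primary screen at 10 μM compound, expressed as % receptor inhibition, from at least three experiments.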

The target of the next experiment is Histamine H3 receptor (Homo sapiens, UniProt Q9Y5N1). As to the kind of experiment: Displacement of [3H]-alpha-methylhistamine from human histamine H3 receptor stably expressed in HEK Flp-In cells at 10 uM after 90 mins by microbeta scintillation counting method relative to control. The format is cell-based. Put shortly: as §1
Histamine H3 receptor, sequence (Q9Y5N1 whole entry): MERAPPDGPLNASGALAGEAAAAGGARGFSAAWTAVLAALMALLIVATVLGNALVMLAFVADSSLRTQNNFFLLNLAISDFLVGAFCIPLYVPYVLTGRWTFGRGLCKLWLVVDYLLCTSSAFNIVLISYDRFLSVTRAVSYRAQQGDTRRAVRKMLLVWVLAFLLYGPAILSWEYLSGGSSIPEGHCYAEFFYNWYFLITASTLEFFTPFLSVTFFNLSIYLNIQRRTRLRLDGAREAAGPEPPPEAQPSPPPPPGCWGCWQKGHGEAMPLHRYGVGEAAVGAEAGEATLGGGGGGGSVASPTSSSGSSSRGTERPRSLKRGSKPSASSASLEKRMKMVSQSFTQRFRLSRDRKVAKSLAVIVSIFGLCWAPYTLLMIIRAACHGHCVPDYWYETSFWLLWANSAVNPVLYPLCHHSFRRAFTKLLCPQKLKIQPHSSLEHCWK
(In general: Displacement assays read how much labelled ligand stays bound in the presence of the test substance.)

For the next experiment, the target named is D2 dopamine receptor (Homo sapiens, UniProt P14416). As to the kind of experiment: Displacement of [3H]N-methylspiperone from recombinant human D2 receptor stably expressed in fibroblast measured after 90 mins by microbeta scintillation counting method.
D2 dopamine receptor, sequence (P14416 whole entry): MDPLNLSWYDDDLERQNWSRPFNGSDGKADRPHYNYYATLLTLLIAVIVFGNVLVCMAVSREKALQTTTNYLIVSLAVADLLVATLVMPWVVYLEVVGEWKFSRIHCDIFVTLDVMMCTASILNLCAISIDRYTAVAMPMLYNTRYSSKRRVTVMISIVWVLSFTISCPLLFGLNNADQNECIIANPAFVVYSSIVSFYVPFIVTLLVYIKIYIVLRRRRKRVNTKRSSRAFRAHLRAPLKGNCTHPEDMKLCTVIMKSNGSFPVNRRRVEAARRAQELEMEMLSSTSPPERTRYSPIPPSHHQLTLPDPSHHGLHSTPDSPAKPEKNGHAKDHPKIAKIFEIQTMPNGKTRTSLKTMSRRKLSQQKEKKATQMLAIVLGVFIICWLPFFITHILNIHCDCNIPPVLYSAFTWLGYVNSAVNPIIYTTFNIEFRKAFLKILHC
For experiment [2], the target named is T1, Sodium-dependent noradrenaline transporter (Homo sapiens, UniProt P23975). Put plainly: Displacement of [3H]-nisoxetine from recombinant human NET stably expressed in HEK cells at 10 uM measured after 90 mins by microbeta scintillation counting method relative to control. The experiment is classed as cell-based. Put shortly:
as §1

Experiment [3] concerns the target T2, D(4) dopamine receptor (Homo sapiens, UniProt P21917). As to the kind of experiment: Agonist activity at recombinant human D4 receptor expressed in CHOK1 cells assessed as induction of beta arrestin2 recruitment measured after 30 mins by coelenterazine-based beta-galactosidase reporter gene assay. The experiment is classed as cell-based. For orientation: Recruitment of arrestin is a read-out of receptor activation apart from second messengers.

The target in experiment [4] is T2, D(4) dopamine receptor. Put plainly: Displacement of [3H]N-methylspiperone from recombinant human D4 receptor stably expressed in HEK cell membranes measured after 90 mins by microbeta scintillation counting method.
Experiment [5] concerns the target Muscarinic acetylcholine receptor M3 (Homo sapiens, UniProt P20309). Put plainly: Displacement of [3H]-QNB/[3H]-NMS from human muscarinic M3 receptor expressed in stable CHO cells at 10 uM after 90 mins by microbeta scintillation counting method relative to control. The experiment is classed as cell-based. Put shortly: as §1
The target in experiment [6] is Muscarinic acetylcholine receptor M2 (Homo sapiens) (UniProt P08172). As to the kind of experiment: Displacement of [3H]-QNB/[3H]-NMS from human muscarinic M2 receptor expressed in stable CHO cells at 10 uM after 90 mins by microbeta scintillation counting method relative to control. The format is cell-based. Put shortly:
as §1

Experiment [7] concerns the target T1, Sodium-dependent noradrenaline transporter. Put plainly: Displacement of [3H]-nisoxetine from recombinant human NET stably expressed in HEK cells measured after 90 mins by microbeta scintillation counting method. The experiment is classed as cell-based.
In experiment [8] the target is Muscarinic acetylcholine receptor M2 (Homo sapiens, UniProt P08172). Put plainly: Displacement of [3H]-QNB/[3H]-NMS from human muscarinic M2 receptor expressed in stable CHO cells after 90 mins by microbeta scintillation counting method. The format is cell-based.
Muscarinic acetylcholine receptor M2, sequence (P08172 whole entry): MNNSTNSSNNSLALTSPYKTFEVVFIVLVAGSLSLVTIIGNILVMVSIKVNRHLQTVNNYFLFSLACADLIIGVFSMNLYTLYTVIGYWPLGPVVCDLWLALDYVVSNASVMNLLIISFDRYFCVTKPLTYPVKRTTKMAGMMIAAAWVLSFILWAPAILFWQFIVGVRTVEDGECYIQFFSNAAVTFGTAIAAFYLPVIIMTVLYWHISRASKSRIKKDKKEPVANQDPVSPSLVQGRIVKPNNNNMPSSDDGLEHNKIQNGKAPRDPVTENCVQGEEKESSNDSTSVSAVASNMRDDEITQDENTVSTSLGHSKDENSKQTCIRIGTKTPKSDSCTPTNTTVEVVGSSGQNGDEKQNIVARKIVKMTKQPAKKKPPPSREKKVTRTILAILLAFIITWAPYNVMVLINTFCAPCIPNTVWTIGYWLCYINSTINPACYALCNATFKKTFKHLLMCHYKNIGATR
In another experiment the target is D(1B) dopamine receptor (Homo sapiens, UniProt P21918). As to the kind of experiment: Displacement of [3H]-SCH23390 from recombinant human D5 receptor transiently expressed in HEK cell membranes at 10 uM measured after 90 mins by microbeta scintillation counting method relative to control. Put shortly:
as §1

The target in experiment [9] is 5-hydroxytryptamine receptor 1B (Homo sapiens, UniProt P28222). As to the kind of experiment: Displacement of [3H]-5-CT from recombinant human 5HT1B receptor stably expressed in HEK cell membranes at 10 uM measured after 90 mins by microbeta scintillation counting method relative to control. Put shortly: as §1
5-hydroxytryptamine receptor 1B, sequence (P28222 whole entry): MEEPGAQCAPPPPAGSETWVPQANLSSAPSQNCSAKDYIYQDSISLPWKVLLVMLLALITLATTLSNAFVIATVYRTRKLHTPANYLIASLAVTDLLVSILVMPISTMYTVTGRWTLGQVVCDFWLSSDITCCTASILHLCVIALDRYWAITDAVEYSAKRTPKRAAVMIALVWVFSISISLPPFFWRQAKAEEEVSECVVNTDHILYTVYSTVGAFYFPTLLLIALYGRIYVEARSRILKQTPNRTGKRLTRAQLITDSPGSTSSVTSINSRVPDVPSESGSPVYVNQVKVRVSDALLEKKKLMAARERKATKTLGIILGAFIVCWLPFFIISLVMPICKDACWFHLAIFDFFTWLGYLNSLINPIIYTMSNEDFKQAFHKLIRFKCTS

T2 sequence (P21917 whole entry): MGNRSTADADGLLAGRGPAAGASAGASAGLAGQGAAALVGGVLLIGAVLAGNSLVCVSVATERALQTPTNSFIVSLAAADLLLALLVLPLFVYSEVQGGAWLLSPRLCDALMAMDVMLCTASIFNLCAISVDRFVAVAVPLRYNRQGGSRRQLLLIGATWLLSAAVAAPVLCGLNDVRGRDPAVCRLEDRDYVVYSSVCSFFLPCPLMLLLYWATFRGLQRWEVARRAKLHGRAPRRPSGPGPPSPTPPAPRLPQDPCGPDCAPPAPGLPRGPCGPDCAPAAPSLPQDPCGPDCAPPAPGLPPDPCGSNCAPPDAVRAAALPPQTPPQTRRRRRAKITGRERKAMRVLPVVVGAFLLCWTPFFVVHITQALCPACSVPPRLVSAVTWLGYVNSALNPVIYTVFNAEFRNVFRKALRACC
T1 sequence (P23975 whole entry): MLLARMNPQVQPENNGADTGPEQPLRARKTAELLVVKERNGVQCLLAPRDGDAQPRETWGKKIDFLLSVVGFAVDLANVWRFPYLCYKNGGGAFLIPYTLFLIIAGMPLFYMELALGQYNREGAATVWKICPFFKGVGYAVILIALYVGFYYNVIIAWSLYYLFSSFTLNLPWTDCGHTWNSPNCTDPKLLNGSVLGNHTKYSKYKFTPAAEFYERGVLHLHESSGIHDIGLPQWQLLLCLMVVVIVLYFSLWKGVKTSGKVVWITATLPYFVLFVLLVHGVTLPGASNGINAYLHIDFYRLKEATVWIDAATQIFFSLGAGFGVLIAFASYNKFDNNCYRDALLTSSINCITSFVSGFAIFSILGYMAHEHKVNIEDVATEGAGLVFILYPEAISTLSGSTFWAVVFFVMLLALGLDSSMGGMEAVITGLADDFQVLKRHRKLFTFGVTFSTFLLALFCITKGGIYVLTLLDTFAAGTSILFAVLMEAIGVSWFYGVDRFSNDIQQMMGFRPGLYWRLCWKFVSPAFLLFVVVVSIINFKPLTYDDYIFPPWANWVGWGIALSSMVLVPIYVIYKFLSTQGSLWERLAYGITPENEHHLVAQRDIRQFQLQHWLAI
Sodium-dependent serotonin transporter, sequence (P31645 whole entry, looked up): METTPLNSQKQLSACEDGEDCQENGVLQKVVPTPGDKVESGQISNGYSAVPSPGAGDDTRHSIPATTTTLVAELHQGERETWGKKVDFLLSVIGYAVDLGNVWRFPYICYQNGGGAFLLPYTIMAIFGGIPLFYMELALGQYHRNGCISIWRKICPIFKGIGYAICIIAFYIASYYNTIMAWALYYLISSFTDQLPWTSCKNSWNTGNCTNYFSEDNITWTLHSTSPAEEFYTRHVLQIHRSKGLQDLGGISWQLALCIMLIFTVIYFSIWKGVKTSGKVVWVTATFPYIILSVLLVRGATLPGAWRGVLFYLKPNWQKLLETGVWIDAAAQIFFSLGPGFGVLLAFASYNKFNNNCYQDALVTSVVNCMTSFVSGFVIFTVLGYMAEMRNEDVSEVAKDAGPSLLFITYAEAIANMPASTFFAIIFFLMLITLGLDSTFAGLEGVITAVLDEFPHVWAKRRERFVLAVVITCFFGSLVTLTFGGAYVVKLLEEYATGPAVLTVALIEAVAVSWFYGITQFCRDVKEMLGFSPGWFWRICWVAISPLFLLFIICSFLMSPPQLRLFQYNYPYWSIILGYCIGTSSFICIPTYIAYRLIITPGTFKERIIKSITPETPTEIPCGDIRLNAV
D(1B) dopamine receptor, sequence (P21918 whole entry): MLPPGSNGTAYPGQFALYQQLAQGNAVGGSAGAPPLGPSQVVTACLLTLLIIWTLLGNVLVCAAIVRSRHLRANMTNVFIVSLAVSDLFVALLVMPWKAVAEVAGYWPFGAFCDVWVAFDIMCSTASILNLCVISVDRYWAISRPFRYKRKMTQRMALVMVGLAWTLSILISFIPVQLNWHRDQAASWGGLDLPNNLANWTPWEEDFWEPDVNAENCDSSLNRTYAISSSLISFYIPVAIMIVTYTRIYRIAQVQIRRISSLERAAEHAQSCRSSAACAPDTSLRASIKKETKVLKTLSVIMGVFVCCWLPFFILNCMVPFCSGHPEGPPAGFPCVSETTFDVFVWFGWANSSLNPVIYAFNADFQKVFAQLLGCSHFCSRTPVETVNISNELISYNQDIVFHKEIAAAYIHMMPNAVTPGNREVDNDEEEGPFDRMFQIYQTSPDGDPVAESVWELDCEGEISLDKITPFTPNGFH
Muscarinic acetylcholine receptor M2 (Homo sapiens), sequence (P08172 whole entry): as the sequence (P08172 whole entry) above
Muscarinic acetylcholine receptor M3, sequence (P20309 whole entry, looked up): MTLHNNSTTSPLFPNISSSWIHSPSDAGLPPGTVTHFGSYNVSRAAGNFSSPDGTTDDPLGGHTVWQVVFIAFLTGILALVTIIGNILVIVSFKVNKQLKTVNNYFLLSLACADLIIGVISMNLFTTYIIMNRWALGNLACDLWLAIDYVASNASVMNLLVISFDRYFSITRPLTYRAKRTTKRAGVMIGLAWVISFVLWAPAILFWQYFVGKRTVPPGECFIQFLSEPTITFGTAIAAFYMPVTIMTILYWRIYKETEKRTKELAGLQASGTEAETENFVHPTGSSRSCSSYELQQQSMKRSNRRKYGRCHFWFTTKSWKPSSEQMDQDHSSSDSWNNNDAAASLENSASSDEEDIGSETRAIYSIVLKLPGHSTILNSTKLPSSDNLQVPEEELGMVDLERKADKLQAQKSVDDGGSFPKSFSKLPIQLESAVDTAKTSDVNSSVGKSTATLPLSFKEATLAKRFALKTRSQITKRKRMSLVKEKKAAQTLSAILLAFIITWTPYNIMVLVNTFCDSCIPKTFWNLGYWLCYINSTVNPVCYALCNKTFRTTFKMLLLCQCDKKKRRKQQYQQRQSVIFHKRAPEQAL

For the molecule `COc1ccccc1N1CCN(CCCSc2nnc(-c3ccccc3)n2C)CC1`, the inhibition (in experiment [1]; on Histamine H3 receptor; in experiment [2]; in experiment [5]; in experiment [6]) was < 50% each time. Besides, the Ki was 577 nM on D2 dopamine receptor and 721 nM on D(4) dopamine receptor [4]. Besides, at D(4) dopamine receptor [3], the EC50 was 359 nM.

With `COc1ccccc1N1CCC2(CCN(CCCSc3nnc(-c4ccccc4)n3C)CC2)CC1`, the Ki in experiment [7] amounted to 931 nM; in experiment [8] it was 52 nM. Moreover, the inhibition (on D(1B) dopamine receptor; in experiment [9]) was < 50% in each case.
